Test results taken from ChEMBL document CHEMBL1150220, “Additional cytotoxic polyacetylenes from the marine sponge Petrosia species” (2001).
Values after ≈ are worked out from the molar mass of the structure shown.

Key:
Assay type in all cases: functional
[1] = test system: A549; assay: Cytotoxicity against human A549 cells; settings: read-out: ED50 (the source's name)
[2] = test system: SK-OV-3; assay: Cytotoxicity against human SKOV3 cells; settings: read-out: ED50 (the source's name)
[3] = test system: SK-MEL-2; assay: Cytotoxicity against human SK-MEL-2 cells; settings: read-out: ED50 (the source's name)
[4] = test system: XF498; assay: Cytotoxicity against human XF498 cells; settings: read-out: ED50 (the source's name)
[5] = test system: HCT-15; assay: Cytotoxicity against human HCT15 cells; settings: read-out: ED50 (the source's name)
[6] = test system: Simian virus 40; assay: Inhibition of SV40 DNA replication assessed as [alpha32P]dATP formation at 125 uM after 90 mins by agarose gel electrophoresis; settings: Betapolyomavirus macacae, 1.5 h
How it was run: (§1)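 Cell-free SV40 DNA replication in Tris creatine phosphate buffer (pH 7.7) with creatine kinase, 7 mM MgCl2, 0.5 mM DTT, 4 mM ATP, 200 µM UTP/GTP/CTP, 100 µM dATP/dGTP/dCTP, SV40 T-Ag, origin-containing pUC DNA and replication proteins. The [α-32P]dATP variant ran 90 min at 37 °C, was stopped with EDTA/SDS/tRNA, and DNA was resolved on 1.0% agarose (12-14 h, 2 V/cm) and autoradiographed.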

[7] = test system: Simian virus 40; assay: Inhibition of SV40 DNA replication assessed as [alpha32P]dATP formation at 250 uM after 90 mins by agarose gel electrophoresis; settings: Betapolyomavirus macacae, 1.5 h; how it was run: as §1
[8] = test system: Simian virus 40; assay: Inhibition of SV40 DNA replication assessed as [alpha32P]dATP formation at 500 uM after 90 mins by agarose gel electrophoresis; settings: Betapolyomavirus macacae, 1.5 h; how it was run: as §1

SMILES	EC50 [1]	EC50 [2]	EC50 [3]	EC50 [4]	EC50 [5]	inhibition at 125 µM [6]	inhibition at 250 µM [7]	inhibition at 500 µM [8]
C#CCCCCCCCCCCCCCCCC/C=C\CCCC/C=C\CCCCC#C[C@@H](O)C#CCCCCCC/C=C/[C@H](O)C#C	> 10 µg/mL	1.5 µg/mL (≈ 2.28 µM)	1.5 µg/mL (≈ 2.28 µM)	5.8 µg/mL (≈ 8.83 µM)	2.5 µg/mL (≈ 3.8 µM)	40%	70%	100%
C#C/C=C\CCCCCCCCCCCCCCC/C=C\CCCC/C=C\CCCCC#C[C@@H](O)C#CCCCCCC/C=C/[C@H](O)C#C	11.3 µg/mL (≈ 16.9 µM)	2.2 µg/mL (≈ 3.29 µM)	0.8 µg/mL (≈ 1.2 µM)	2.5 µg/mL (≈ 3.74 µM)	1.7 µg/mL (≈ 2.54 µM)	59%	86%	100%
C#C/C=C\CCCCCCCCCCCCCC/C=C\CCC/C=C/C(O)CCCCC#C[C@H](O)C#CCCCCCC/C=C/[C@H](O)C#C (some centres not stated)	26.3 µg/mL (≈ 39.2 µM)	1.9 µg/mL (≈ 2.83 µM)	2.3 µg/mL (≈ 3.43 µM)	8 µg/mL (≈ 11.9 µM)	5 µg/mL (≈ 7.45 µM)	79%	94%	100%
C#C/C=C\CCCCCCCCCCCCC/C=C\CCCC/C=C\CCCCC#C[C@@H](O)C#CCCCCCC/C=C/[C@H](O)C#C [NOR-3S,14S-PETROCORTYNE A]	7.3 µg/mL (≈ 11.4 µM)	4.4 µg/mL (≈ 6.86 µM)	3.8 µg/mL (≈ 5.93 µM)	6.1 µg/mL (≈ 9.52 µM)	3.5 µg/mL (≈ 5.46 µM)	12%	47%	70%
C#C/C=C\CCCCCCCCCCCCCC/C=C\CCCC/C=C\CCCCc1cc(=O)cc(CCCCCC/C=C/C(O)C#C)o1 (configuration not stated) [PETROCORTYNE C]	> 10 µg/mL	0.7 µg/mL (≈ 1.04 µM)	2.4 µg/mL (≈ 3.58 µM)	> 10 µg/mL	7.5 µg/mL (≈ 11.2 µM)	89%	100%	100%
C#C/C=C\CCCCCCCCCCCCC/C=C/C(=O)CCCC/C=C\CCCCC#C[C@@H](O)C#CCCCCCC/C=C/[C@H](O)C#C [PETROTETRAYNDIOL C]	> 10 µg/mL	4.2 µg/mL (≈ 6.28 µM)	4.1 µg/mL (≈ 6.13 µM)		5.7 µg/mL (≈ 8.52 µM)	45%	46%	81%
C#C/C=C\CCCCCCCCCCCCCCC(=O)CCCCC/C=C\CCCCC#CC(O)C#CCCCCCC/C=C/C(O)C#C (configuration not stated) [PETROTETRAYNDIOL D]	> 10 µg/mL	> 10 µg/mL	> 10 µg/mL	> 10 µg/mL	> 10 µg/mL	66%	80%	100%
C#CCCCCCCCCCCCCCCCC/C=C\CCCC/C=C\CC/C=C/C#C[C@@H](O)C#CCCCCCC/C=C/[C@H](O)C#C [PETROTETRAYNDIOL E]	24.5 µg/mL (≈ 37.4 µM)	1.7 µg/mL (≈ 2.6 µM)	1.1 µg/mL (≈ 1.68 µM)	3.4 µg/mL (≈ 5.19 µM)	1.8 µg/mL (≈ 2.75 µM)	62%	83%	100%
C#C/C=C\CCCCCCCCCCCCCC/C=C\CCCC/C=C\CCCCC#CC(=O)C#CCCCCCC/C=C/[C@H](O)C#C [PETROTETRAYNOL A]	> 30 µg/mL	4.6 µg/mL (≈ 7.04 µM)	5.2 µg/mL (≈ 7.96 µM)	> 30 µg/mL	> 30 µg/mL	76%	100%	100%
C#C/C=C\CCCCCCCCCCCCCC/C=C\CCCC/C=C\CCCC(O)C#CC(O)C#CCCCCCC/C=C/[C@H](O)C#C (some centres not stated) [PETROTETRAYNTRIOL A]	> 30 µg/mL	4.2 µg/mL (≈ 6.26 µM)	3.9 µg/mL (≈ 5.81 µM)	18.5 µg/mL (≈ 27.6 µM)	12.9 µg/mL (≈ 19.2 µM)	63%	77%	100%
C#C/C=C\CCCCCCCCCCCCCC/C=C\CCCC/C=C\CCCC/C=C\[C@@H](O)C#CCCCCCC/C=C/[C@H](O)C#C [PETROTRIYNDIOL A]	1.8 µg/mL (≈ 2.74 µM)	0.8 µg/mL (≈ 1.22 µM)	0.6 µg/mL (≈ 0.913 µM)	1.3 µg/mL (≈ 1.98 µM)	0.8 µg/mL (≈ 1.22 µM)	62%	90%	100%
